ChEMBL document CHEMBL1156823, “Design and synthesis of novel quinone inhibitors targeted to the redox function of apurinic/apyrimidinic endonuclease 1/redox enhancing factor-1 (Ape1/ref-1)” (J Med Chem, 2010)
The source made the active and inactive calls. The calls are words filed in the database; no cut-off is given here.

Tests used:
[1] = Growth inhibition of human Hey-C2 cells after 72 hrs by MTS assay; assay type: functional; settings: Hey-C2, 72 h
How it was run: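 Hey-C2 ovarian cancer cells grown in RPMI 1640 with 10% fetal calf serum; 2–4,000 cells per well in triplicate, adhered overnight, then exposed to drug for 72 h at 37 °C. MTS reagent (0.05 mg/mL) added for 4 h at 37 °C, absorbance read at 490 nm, normalized to media-alone wells. GI50 is the average of three experiments.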

[2] = target: T1, DNA repair nuclease/redox regulator APEX1 (Homo sapiens, UniProt P27695); assay: Inhibition of Ape1/ref-1 endonuclease activity up to 100 uM
[3] = target: T1, DNA repair nuclease/redox regulator APEX1; assay: Inhibition of Ape1/ref-1 redox activity in presence of 0.02 mM DTT and human Hey-C2 cells nuclear extracts by EMSA; assay type: cell-free
How it was run: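 Purified Ape1 reduced with 1.0 mM DTT at 37 °C for 10 min, then diluted in PBS. Poly(dI-dC) added for 5 min, then HEX-labeled AP-1 consensus duplex (0.1 pmol) for 30 min at room temperature. Final DTT 0.02 mM.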

T1 sequence (P27695 whole entry): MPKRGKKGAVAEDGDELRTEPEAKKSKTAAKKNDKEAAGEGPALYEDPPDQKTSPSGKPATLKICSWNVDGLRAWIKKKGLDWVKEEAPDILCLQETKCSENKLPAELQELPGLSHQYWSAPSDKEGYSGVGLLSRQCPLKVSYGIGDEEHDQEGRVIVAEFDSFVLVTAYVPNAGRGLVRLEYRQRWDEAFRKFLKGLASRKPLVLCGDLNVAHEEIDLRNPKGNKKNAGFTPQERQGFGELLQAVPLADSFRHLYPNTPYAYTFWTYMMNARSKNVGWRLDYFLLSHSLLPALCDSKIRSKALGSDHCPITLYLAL

In the case of `CCCCCCCCC/C(=C\C1=C(C)C(=O)C(OC)=C(OC)C1=O)C(=O)NCCO`, the GI50 [1] is reported as 35 µM and the inhibition [2] is reported as “inactive”.
In the case of `CCCCCCCCC/C(=C\C1=C(C)C(=O)C(OC)=C(OC)C1=O)C(=O)O` [APX-3330], the GI50 [1] is reported as 35 µM and the inhibition [2] is reported as “inactive”.
With `COC1=C(OC)C(=O)C(/C=C(\C)C(=O)O)=C(C)C1=O` the GI50 [1] was 130 µM and the inhibition [2] was “inactive”.
In the case of `C/C(=C\C1=CC(=O)c2ccccc2C1=O)C(=O)O`, the IC50 [3] is reported as 3000 nM, the GI50 [1] is reported as 20 µM and the inhibition [2] is reported as “inactive”.
For `C/C(=C\C1=C(F)C(=O)c2ccccc2C1=O)C(=O)O`, the GI50 [1] was 50 µM and the inhibition [2] was “inactive”.
For `COC1=C(OC)C(=O)C(/C=C(\C)C(=O)O)=C(Cl)C1=O`, the IC50 [3] was 3000 nM, the GI50 [1] was 45 µM and the inhibition [2] was “inactive”.
With `COC1=C(OC)C(=O)C(/C=C/C(=O)O)=C(C)C1=O` the GI50 [1] was 250 µM and the inhibition [2] was “inactive”.
In the case of `C/C(=C\C1=C(Cl)C(=O)c2ccccc2C1=O)C(=O)O`, the GI50 [1] is reported as 15 µM and the inhibition [2] is reported as “inactive”.
With `COCC/C(=C\C1=C(Cl)C(=O)c2ccccc2C1=O)C(=O)O` the GI50 [1] was 30 µM and the inhibition [2] was “inactive”.
In the case of `CCCC/C(=C\C1=C(C)C(=O)C(OC)=C(OC)C1=O)C(=O)O`, the GI50 [1] is reported as 85 µM and the inhibition [2] is reported as “inactive”.
For `O=C(O)CCC1=C(Br)C(=O)c2ccccc2C1=O`, the GI50 [1] was 15 µM and the inhibition [2] was “inactive”.
With `COCC/C(=C\C1=C(Br)C(=O)c2ccccc2C1=O)C(=O)O` the IC50 [3] was 1000 nM, the GI50 [1] was 25 µM and the inhibition [2] was “inactive”.
With `C/C(=C\C1=C(Cl)C(=O)c2ccccc2C1=O)C(=O)NCCO` the IC50 [3] was 1000 nM, the GI50 [1] was 8 µM and the inhibition [2] was “inactive”.
With `CSC1=C(/C=C(\C)C(=O)O)C(=O)c2ccccc2C1=O` the GI50 [1] was 30 µM and the inhibition [2] was “inactive”.
With `COCC/C(=C\C1=C(C)C(=O)C(OC)=C(OC)C1=O)C(=O)O` the GI50 [1] was 200 µM and the inhibition [2] was “inactive”.
In the case of `COCC/C(=C\C1=C(C)C(=O)c2ccccc2C1=O)C(=O)O`, the GI50 [1] is reported as 30 µM and the inhibition [2] is reported as “inactive”.
For `C/C(=C/C1=C(Cl)C(=O)c2ccccc2C1=O)C(=O)O`, the IC50 [3] was 2000 nM, the GI50 [1] was 30 µM and the inhibition [2] was “inactive”.
In the case of `C/C(=C\C1=C(Br)C(=O)c2ccccc2C1=O)C(=O)O`, the GI50 [1] is reported as 13 µM.
For `COC1=C(/C=C(\C)C(=O)O)C(=O)c2ccccc2C1=O`, the IC50 [3] was 1000 nM, the GI50 [1] was 40 µM and the inhibition [2] was “inactive”.
For `CC1=C(/C=C(\C)C(=O)O)C(=O)c2ccccc2C1=O`, the GI50 [1] was 45 µM and the inhibition [2] was “inactive”.
